In ChEMBL document CHEMBL1921722, “In vitro and in vivo evaluation of select kahalalide F analogs with antitumor and antifungal activities” (Bioorg Med Chem, 2011):
The source made the active and inactive calls.

Assays:
KM12 = experiment: Cytotoxicity against human KM12 cells by sulforhodamine B assay; format: functional
Summary of the method: (§1)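 NCI Developmental Therapeutics Program 60-cell-line human tumor panel screen, run at NCI. A single-concentration pre-screen was followed by a five-concentration dose-response in 10-fold steps. GI50 is the concentration that reduces growth of treated cells to half that of untreated control cells. TGI is the concentration that completely halts growth.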

A549 = experiment: Cytotoxicity against human A549 cells by sulforhodamine B assay; format: functional
Summary of the method: (§2)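 Run at NCI in the DTP 60-cell-line human tumor panel by standard procedure. Compounds were first screened at a single concentration, then tested at five tenfold-spaced concentrations. GI50 is the concentration reducing treated-cell growth to half that of untreated controls; TGI is the concentration completely halting growth.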

LOX IMVI [1] = experiment: Cytotoxicity against human LOXIMVI cells assessed as cell growth at 8 nM by sulforhodamine B assay relative to control; format: functional; conditions: read-out: Activity
BT-549 [2] = experiment: Cytotoxicity against human BT549 cells assessed as cell growth at 80 uM by sulforhodamine B assay relative to control; format: functional; conditions: read-out: Activity; summary of the method: as §2
MOLT-4 [3] = experiment: Cytotoxicity against human MOLT4 cells assessed as cell growth at 80 nM by sulforhodamine B assay relative to control; format: functional; conditions: read-out: Activity
HCC 2998 [4] = experiment: Cytotoxicity against human HCC2998 cells assessed as cell growth at 8 nM by sulforhodamine B assay relative to control; format: functional; conditions: read-out: Activity
SK-MEL-28 = experiment: Cytotoxicity against human SK-MEL-28 cells by sulforhodamine B assay; format: functional; summary of the method: as §1
SF-539 [5] = experiment: Cytotoxicity against human SF539 cells assessed as cell growth at 80 nM by sulforhodamine B assay relative to control; format: functional; conditions: read-out: Activity
MOLT-4 [6] = experiment: Cytotoxicity against human MOLT4 cells assessed as cell growth at 8 uM by sulforhodamine B assay relative to control; format: functional; conditions: read-out: Activity
SNB-19 [7] = experiment: Cytotoxicity against human SNB19 cells assessed as cell growth at 8 nM by sulforhodamine B assay relative to control; format: functional; conditions: read-out: Activity
HCC 2998 [8] = experiment: Cytotoxicity against human HCC2998 cells by sulforhodamine B assay; format: functional
Summary of the method: (§3)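 Run by the NCI Developmental Therapeutics Program on its 60-line human tumour cell panel using the standard procedure. Compounds went through a single-concentration prescreen first, and those active by NCI criteria went on to a five-concentration growth-inhibition test. GI50 is the concentration that cuts growth of treated cells to half that of untreated control cells.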

MDA-MB-435 = experiment: Cytotoxicity against human MDA-MB-435 cells assessed as cell growth at 80 nM by sulforhodamine B assay relative to control; format: functional; conditions: read-out: Activity
HOP-92 = experiment: Cytotoxicity against human HOP92 cells by sulforhodamine B assay; format: functional; summary of the method: as §3
SF-539 [9] = experiment: Cytotoxicity against human SF539 cells assessed as cell growth at 80 uM by sulforhodamine B assay relative to control; format: functional; conditions: read-out: Activity
OVCAR-8 [10] = experiment: Cytotoxicity against human OVCAR8 cells assessed as cell growth at 8 nM by sulforhodamine B assay relative to control; format: functional; conditions: read-out: Activity
IGROV-1 = experiment: Cytotoxicity against human IGROV1 cells assessed as cell growth at 800 nM by sulforhodamine B assay relative to control; format: functional; conditions: read-out: Activity
EKVX = experiment: Cytotoxicity against human EKVX cells assessed as cell growth at 8 nM by sulforhodamine B assay relative to control; format: functional; conditions: read-out: Activity
MDA-MB-231 = experiment: Cytotoxicity against human MDA-MB-231 cells assessed as cell growth at 8 uM by sulforhodamine B assay relative to control; format: functional; conditions: read-out: Activity
BT-549 [11] = experiment: Cytotoxicity against human BT549 cells assessed as cell growth at 8 nM by sulforhodamine B assay relative to control; format: functional; conditions: read-out: Activity; summary of the method: as §2
LOX IMVI [12] = experiment: Cytotoxicity against human LOXIMVI cells assessed as cell growth at 8 uM by sulforhodamine B assay relative to control; format: functional; conditions: read-out: Activity
OVCAR-4 = experiment: Cytotoxicity against human OVCAR4 cells assessed as cell growth at 8 nM by sulforhodamine B assay relative to control; format: functional; conditions: read-out: Activity
OVCAR-8 [13] = experiment: Cytotoxicity against human OVCAR8 cells assessed as cell growth at 8 uM by sulforhodamine B assay relative to control; format: functional; conditions: read-out: Activity
PC-3 = experiment: Cytotoxicity against human PC3 cells by sulforhodamine B assay; format: functional; summary of the method: as §1
SN12C = experiment: Cytotoxicity against human SN12C cells assessed as cell growth at 80 uM by sulforhodamine B assay relative to control; format: functional; conditions: read-out: Activity
COLO 205 = experiment: Antitumor activity against human COLO205 cells xenografted in mouse assessed as tumor cell killing at 4.7 mg/kg, ip qd for 4 days by MTT assay; format: functional, organism-based; design: dose 4.7 mg/kg
Summary of the method: (§4)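 Hollow-fiber assay in mice. Tumor lines were grown in RPMI-1640 with 10% FBS and 2 mM glutamine. Cells at 2 × 10^6 cells/ml were loaded into 1 mm PVDF fibers (500,000 Da cutoff), heat-sealed at 2 cm and held 24–48 h at 37 °C, 5% CO2 before implantation. Compound was given IP. Fibers were collected the day after the fourth treatment for MTT (OD 540 nm, group means). A ≥50% cut in percent net growth versus vehicle counted as positive.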

NCI-H460 = experiment: Cytotoxicity against human NCI-H460 cells assessed as cell growth at 80 nM by sulforhodamine B assay relative to control; format: functional; conditions: read-out: Activity
SK-OV-3 = experiment: Cytotoxicity against human SKOV3 cells by sulforhodamine B assay; format: functional; summary of the method: as §1
MCF7 = experiment: Cytotoxicity against human MCF7 cells assessed as cell growth at 80 nM by sulforhodamine B assay relative to control; format: functional; conditions: read-out: Activity
OVCAR-3 = experiment: Antitumor activity against human OVCAR3 cells xenografted in mouse assessed as tumor cell killing at 4.7 mg/kg, ip qd for 4 days by MTT assay; format: functional, organism-based; design: dose 4.7 mg/kg; summary of the method: as §4
HOP-62 = experiment: Cytotoxicity against human HOP62 cells assessed as cell growth at 800 nM by sulforhodamine B assay relative to control; format: functional; conditions: read-out: Activity
NCI-H23 = experiment: Cytotoxicity against human NCI-H23 cells assessed as cell growth at 800 nM by sulforhodamine B assay relative to control; format: functional; conditions: read-out: Activity
HCT-116 = experiment: Cytotoxicity against human HCT116 cells by sulforhodamine B assay; format: functional; summary of the method: as §3
SNB-19 [14] = experiment: Cytotoxicity against human SNB19 cells assessed as cell growth at 800 nM by sulforhodamine B assay relative to control; format: functional; conditions: read-out: Activity
OVCAR-8 [15] = experiment: Cytotoxicity against human OVCAR8 cells assessed as cell growth at 80 nM by sulforhodamine B assay relative to control; format: functional; conditions: read-out: Activity
HCC 2998 [16] = experiment: Cytotoxicity against human HCC2998 cells assessed as cell growth at 80 uM by sulforhodamine B assay relative to control; format: functional; conditions: read-out: Activity

Question: What does the source list for `C/C=C1\NC(=O)[C@H](Cc2ccccc2)NC(=O)[C@@H](C(C)C)NC(=O)[C@@H]([C@@H](C)CC)NC(=O)[C@H](NC(=O)[C@H](NC(=O)[C@H](CCCNCc2ccc(F)c(C)c2)NC(=O)[C@H]2CCCN2C(=O)[C@H](NC(=O)[C@@H](NC(=O)[C@@H](NC(=O)[C@H](NC(=O)CCCC(C)C)C(C)C)[C@@H](C)O)C(C)C)C(C)C)[C@@H](C)CC)[C@@H](C)OC(=O)[C@H](C(C)C)NC1=O`?
Answer: GI50 (KM12; read-out: GI50): 155 nM; TGI (KM12; read-out: TGI): 328 nM; GI50 (KM12; read-out: pGI50 (converted)): 155 nM; TGI (KM12; read-out: pTGI (converted)): 331 nM; GI50 (A549; read-out: GI50): 167 nM; GI50 (A549; read-out: pGI50 (converted)): 166 nM; growth at 0.008 µM (LOX IMVI [1]): 96%; growth at 80 µM (BT-549 [2]): -58%; growth at 0.08 µM (MOLT-4 [3]): 97%; growth at 0.008 µM (HCC 2998 [4]): 108%; GI50 (SK-MEL-28): 1100 nM; growth at 0.08 µM (SF-539 [5]): 104%; growth at 8 µM (MOLT-4 [6]): -5%; growth at 0.008 µM (SNB-19 [7]): 99%; LC50 (HCC 2998 [8]): 891 nM; GI50 (HCC 2998 [8]; read-out: GI50): 172 nM; TGI (HCC 2998 [8]; read-out: TGI): 367 nM; GI50 (HCC 2998 [8]; read-out: pGI50 (converted)): 174 nM; TGI (HCC 2998 [8]; read-out: pTGI (converted)): 363 nM; growth at 0.08 µM (MDA-MB-435): 103%; GI50 (HOP-92): 1410 nM; LC50 (HOP-92): 6170 nM; TGI (HOP-92; read-out: pTGI (converted)): 2950 nM; growth at 80 µM (SF-539 [9]): -62%; growth at 0.008 µM (OVCAR-8 [10]): 107%; growth at 0.8 µM (IGROV-1): 48%; growth at 0.008 µM (EKVX): 101%; growth at 8 µM (MDA-MB-231): -55%; growth at 0.008 µM (BT-549 [11]): 106%; growth at 8 µM (LOX IMVI [12]): -85%; growth at 0.008 µM (OVCAR-4): 100%; growth at 8 µM (OVCAR-8 [13]): -14%; LC50 (PC-3): 708 nM; GI50 (PC-3; read-out: GI50): 165 nM; TGI (PC-3; read-out: TGI): 342 nM; GI50 (PC-3; read-out: pGI50 (converted)): 166 nM; TGI (PC-3; read-out: pTGI (converted)): 339 nM; growth at 80 µM (SN12C): -96%; Activity (COLO 205): inactive; growth at 0.08 µM (NCI-H460): 104%; LC50 (SK-OV-3): 891 nM; GI50 (SK-OV-3; read-out: GI50): 173 nM; TGI (SK-OV-3; read-out: TGI): 370 nM; GI50 (SK-OV-3; read-out: pGI50 (converted)): 174 nM; TGI (SK-OV-3; read-out: pTGI (converted)): 372 nM; growth at 0.08 µM (MCF7): 101%; Activity (OVCAR-3): inactive; growth at 0.8 µM (HOP-62): 87%; growth at 0.8 µM (NCI-H23): 98%; GI50 (HCT-116): 1380 nM; LC50 (HCT-116): 4270 nM; TGI (HCT-116; read-out: pTGI (converted)): 2450 nM; growth at 0.8 µM (SNB-19 [14]): 90%; growth at 0.08 µM (OVCAR-8 [15]): 103%; growth at 80 µM (HCC 2998 [16]): -88%
